Laboratory results from ChEMBL document CHEMBL1134519, “Synthesis, nicotinic acetylcholine receptor binding, and antinociceptive properties of 2-exo-2-(2'-substituted 5'-pyridinyl)-7-azabicyclo[2.2.1]heptanes. Epibatidine analogues” (J Med Chem, 2001).

Columns and labels:
Mus musculus [1] = assay: Antinociception by tail-flick test in male ICR mice after intrathecal (i.t.) injection, at 32.5 mg/kg; format: functional
In short: (§1)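 Male ICR mice injected intrathecally, free-hand between L4 and L6 while unanesthetized. Tail-flick latency was read before treatment (control 2-4 s) and 5 min after injection, with a 10 s cutoff. The result was expressed as %MPE = [(test − control)/(10 − control)] × 100. There were 8-12 mice per dose and at least four doses, and ED50 with 95% CL came from unweighted least-squares linear regression.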

[2] = Hill slope value of the compound
Mus musculus [3] = species: Mus musculus; assay: Antinociception by tail-flick test in male ICR mice after intrathecal (i.t.) injection; format: functional; in short: as §1
[4] = target: T1, Neuronal acetylcholine receptor; alpha4/beta2 (Rattus norvegicus, UniProt P09483+P12390); assay: Inhibition of [3H]epibatidine binding at the nicotinic acetylcholine receptor alpha4-beta2 in male rat cerebral cortex; format: tissue-based
T1 sequence (P09483 whole entry): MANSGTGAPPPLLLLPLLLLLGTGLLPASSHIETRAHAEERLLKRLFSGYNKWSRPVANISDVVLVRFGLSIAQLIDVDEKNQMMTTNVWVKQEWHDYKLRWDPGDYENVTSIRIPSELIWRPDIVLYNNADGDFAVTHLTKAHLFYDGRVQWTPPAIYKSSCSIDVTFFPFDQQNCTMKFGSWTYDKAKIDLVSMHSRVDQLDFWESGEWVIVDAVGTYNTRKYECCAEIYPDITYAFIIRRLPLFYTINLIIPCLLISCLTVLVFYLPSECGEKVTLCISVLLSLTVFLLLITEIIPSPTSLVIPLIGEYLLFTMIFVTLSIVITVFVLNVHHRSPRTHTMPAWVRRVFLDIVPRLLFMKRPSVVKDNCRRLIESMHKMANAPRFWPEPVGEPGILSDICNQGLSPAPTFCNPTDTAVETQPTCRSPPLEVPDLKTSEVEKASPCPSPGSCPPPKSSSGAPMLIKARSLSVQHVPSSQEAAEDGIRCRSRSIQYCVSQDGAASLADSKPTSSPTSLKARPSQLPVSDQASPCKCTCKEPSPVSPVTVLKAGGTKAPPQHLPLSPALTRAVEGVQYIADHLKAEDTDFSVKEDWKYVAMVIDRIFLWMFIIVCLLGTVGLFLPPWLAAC
T1 sequence (P12390 whole entry): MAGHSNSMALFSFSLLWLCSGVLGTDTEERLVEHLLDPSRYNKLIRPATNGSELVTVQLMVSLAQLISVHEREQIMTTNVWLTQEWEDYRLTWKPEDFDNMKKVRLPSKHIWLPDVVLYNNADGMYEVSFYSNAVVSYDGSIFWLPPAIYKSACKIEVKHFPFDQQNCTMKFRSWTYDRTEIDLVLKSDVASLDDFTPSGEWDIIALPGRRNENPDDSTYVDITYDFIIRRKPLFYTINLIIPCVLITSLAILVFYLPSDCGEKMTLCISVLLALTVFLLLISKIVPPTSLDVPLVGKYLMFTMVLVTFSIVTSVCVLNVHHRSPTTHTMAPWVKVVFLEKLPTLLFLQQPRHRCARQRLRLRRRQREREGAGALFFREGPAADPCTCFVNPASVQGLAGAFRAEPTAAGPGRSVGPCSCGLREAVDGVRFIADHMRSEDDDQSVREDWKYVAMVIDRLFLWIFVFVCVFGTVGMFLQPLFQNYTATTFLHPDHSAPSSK

[5] = target: T1, Neuronal acetylcholine receptor; alpha4/beta2; assay: Non-specific binding in presence of 300 uM nicotine at nicotinic acetylcholine receptor alpha4-beta2 in rat cerebral cortex membranes; format: cell membranes, Membrane
[6] = target: T1, Neuronal acetylcholine receptor; alpha4/beta2; assay: Inhibition of [3H]-nicotine binding at the nicotinic acetylcholine receptor alpha4-beta2; format: protein-complex assay
[7] = target: T1, Neuronal acetylcholine receptor; alpha4/beta2; assay: Inhibition of […] binding at the nicotinic acetylcholine receptor alpha4-beta2 in male rat cerebral cortex; format: tissue-based
In short: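 Male rat cerebral cortex homogenate (3 mg wet weight) was incubated with 0.5 nM [3H]epibatidine and 10-12 test concentrations, in buffer at pH 7.4 with 1% DMSO final, for 4 h at room temperature. Nonspecific binding was defined with 300 µM (-)-nicotine. Samples were filtered on PEI-soaked GF/B and counted by scintillation. IC50 came from at least three independent experiments by nonlinear regression, and Ki by Cheng-Prusoff.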

Mus musculus [8] = assay: Antinociception by tail-flick test in male ICR mice after intrathecal (i.t.) injection at 112 mg/kg; format: functional; in short: as §1

| SMILES | Hill coefficient [2] | ED50 (Mus musculus [3]) [nM mouse-1] | Ki [6] [nM] | other results |
| --- | --- | --- | --- | --- |
| CN(C)c1ccc(C2CC3CCC2N3)cn1 (stereo not drawn) | 1 | – | – | inhibition in vivo at 32.5 mg/kg (Mus musculus [1]): 10% |
| Clc1ccc([C@@H]2C[C@H]3CC[C@@H]2N3)cn1 [(+)-EPIBATIDINE] | – | 0.5 | – | – |
| Brc1ccc(C2CC3CCC2N3)cn1 (stereo not drawn) | 0.9 | 0.33 | – | Ki [4]: 0.023 nM |
| Oc1ccc(C2CC3CCC2N3)cn1 (stereo not drawn) | 1 | 52.4 | – | – |
| Clc1ccc([C@H]2C[C@@H]3CC[C@H]2N3)cn1 [(-)-EPIBATIDINE] | – | 0.6 | – | – |
| Fc1ccc(C2CC3CCC2N3)cn1 (stereo not drawn) | 0.9 | 0.31 | – | – |
| Ic1ccc(C2CC3CCC2N3)cn1 (stereo not drawn) | – | – | – | Ki [4]: 0.07 nM; Ki [5]: 0.48 nM |
| CN1CCCC1c1ccc(O)nc1 (stereo not drawn) | – | – | 1070 | – |
| CN1CCCC1c1ccc(Cl)nc1 (stereo not drawn) | – | – | 0.63 | – |
| O=c1ccc(C2CC3CCC2N3)c[nH]1 (stereo not drawn) | – | – | – | Ki [7]: 107 nM |
| Nc1ccc(C2CC3CCC2N3)cn1 (stereo not drawn) | 1 | – | – | inhibition in vivo at 112 mg/kg (Mus musculus [8]): 27%; Ki [4]: 1.3 nM |
| c1cncc(C2CC3CCC2N3)c1 (stereo not drawn) [DESCHLOROEPIBATIDINE] | 0.8 | 0.2 | – | Ki [4]: 0.02 nM; Ki [5]: 0.031 nM |
| CN1CCC[C@H]1c1cccnc1 [NICOTINE] | 0.9 | 74 | – | – |
| CN1CCCC1c1ccc(Br)nc1 (stereo not drawn) | – | – | 0.45 | – |
| CN1CCCC1c1ccc(F)nc1 (stereo not drawn) | – | – | 1.03 | – |
| CN1CCCC1c1ccc(N)nc1 (stereo not drawn) | – | – | 81 | – |
